From publication PMC8341738 (RSC Chemical Biology, 2021)

Legend:
[1] = Size-exclusion chromatography, single peptides; format: physicochemical; details: Superdex Peptide 10/300 GL; 20 μM total peptide; 10 mM potassium phosphate, 100 mM potassium fluoride, pH 7.0; 0.5 mL min^−1; room temperature; monomeric
[2] = test system: Fra1–cJun; assay: CD dimer exchange experiments; format: binding; details: CD at 20 °C, 150 μM total, equimolar, pH 7.0
In short: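 Dimer exchange by CD: equimolar peptide mixtures at 150 μM total peptide in 10 mM potassium phosphate, 100 mM potassium fluoride, pH 7.0. Equilibrated spectra recorded at 20 °C in a 1 mm cell, 300–190 nm in 1 nm steps, 0.5 s per wavelength, three scans averaged. Data expressed as mean residue ellipticity and superimposed across mixing orders.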

[3] = target: T1, Fra1 (Homo sapiens, UniProt P15407); assay: Protein-fragment complementation assay; format: cell-based; details: competition selection in liquid M9 medium, ten rounds, E. coli
T1 sequence (P15407 129-162): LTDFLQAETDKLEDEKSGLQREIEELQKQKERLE

[4] = test system: cJun; assay: CD thermal denaturation, mixture with cJun; format: binding; details: cJun–Fra1W; CD at 222 nm, 150 μM total peptide, pH 7
In short: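 Equimolar peptide pair at 150 μM total in 10 mM potassium phosphate, 100 mM KF, pH 7. Ellipticity at 222 nm recorded from 0 to 90 °C in 1 °C steps with a 30 s pause at each step, signal averaged over 4 s. Reversible curves (≥95%) were least-squares fitted to a two-state model (modified Gibbs–Helmholtz) to give Tm.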

[5] = target: T1, Fra1; assay: Circular dichroism spectra, 1:1 mixture with Fra1; format: binding; details: 1:1 with Fra1, 150 μM total peptide, pH 7.0
In short: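 Fra1 and test peptide mixed 1:1 at 75 μM each (150 μM total) in 10 mM potassium phosphate, 100 mM KF, pH 7.0. Far-UV CD in a 1 mm cell, 300–190 nm, 1 nm steps, 0.5 s per point, three scans averaged. Spectra taken at 20 °C, at 5 °C, and at 20 °C after thermal denaturation to check refolding. Reported as mean residue ellipticity; 222/208 ratio used to judge oligomerisation.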

[6] = target: T1, Fra1; assay: Isothermal titration calorimetry, Fra1W titrated into Fra1; format: binding
[7] = Circular dichroism spectra, peptides in isolation; format: physicochemical; details: CD, 150 μM total peptide, 10 mM potassium phosphate, 100 mM potassium fluoride, pH 7.0
[8] = test system: cJun; assay: Circular dichroism spectra, mixture with cJun; format: binding; details: CD at 20 °C, mixed with cJun, 150 μM total peptide, pH 7.0
[9] = target: T1, Fra1; assay: Size-exclusion chromatography, mixture with Fra1; format: binding; details: Fra1–Fra1W mixture, 20 μM total peptide, pH 7.0; dimeric
In short: (§1)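 Peptide mixture at 20 μM total peptide in 10 mM potassium phosphate, 100 mM KF, pH 7.0, run at room temperature on a peptide gel-filtration column at 0.5 mL min⁻¹. Elution times compared against previously characterised monomeric and heterodimeric coiled-coil reference peptides.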

[10] = test system: cJun; assay: Size-exclusion chromatography, mixture with cJun; format: binding; details: cJun–Fra1W mixture, 20 μM total peptide, pH 7.0; monomeric
In short: as §1

With “Ac-KAAALKQKAYALKQQIAALKKQVAALKQKIAALK-NH2 [Fra1W]” the “SEC elution time (oligomeric state)” value [1] was “approximately 20 min”, the “dimer exchange on addition of Fra1W to Fra1–cJun” value [2] was “an increase in signal was observed” and the “dimer exchange on addition of Fra1 to cJun–Fra1W” value [2] was “the CD signal increased from the average of the component samples”. For the same substance, the “dimer exchange on addition of cJun to Fra1–Fra1W” value [2] was “no exchange of binding partner had occurred”, the PCA selection outcome [3] was “one clean DNA sequence in the pool after ten rounds of competition selection passaging” and the “thermal denaturation profile vs average of component peptides” value [4] was “no difference from the average of the component peptides”. The “CD signal vs averaged homomeric signals” value ([5]; CD at 20 °C) was “an increase from the averaged homomeric signals of Fra1 and Fra1W”, the 222/208 nm ratio ([5]; CD) was 1.06 and the “α-helical content of Fra1–Fra1W complex” value ([5]; CD) was 75%. For the same substance, the “α-helical content relative to Fra1 in isolation” value ([5]; CD) was “more than three times that of the target Fra1 in isolation”, the Kd [6] was 917 nM and the “N (stoichiometric measure of binding)” value ([6]; ITC, 20 °C, pH 7.0) was 1.06. The helical content [7] was 60%, the “CD signal vs averaged homomeric signals” value [8] was “superimposed with the averaged homomeric signals” and the “SEC elution time (oligomeric state)” value [9] was “approximately 19 min”. For the same substance, the “SEC elution time (oligomeric state)” value [10] was “approximately 20 min”.
